Data on two compounds can be found in ChEMBL document CHEMBL4024754, “Development of Potent, Protease-Resistant Agonists of the Parathyroid Hormone Receptor with Broad β Residue Distribution” (J Med Chem, 2017).

As a reminder, the half-life is the time in which the quantity being followed falls by half.

Calls of active or inactive are those of the source. The rule behind the calls is not given here.

The target of data set [1] is T1, Parathyroid hormone/parathyroid hormone-related peptide receptor (Homo sapiens) (UniProt Q03431).
T1 sequence (whole entry): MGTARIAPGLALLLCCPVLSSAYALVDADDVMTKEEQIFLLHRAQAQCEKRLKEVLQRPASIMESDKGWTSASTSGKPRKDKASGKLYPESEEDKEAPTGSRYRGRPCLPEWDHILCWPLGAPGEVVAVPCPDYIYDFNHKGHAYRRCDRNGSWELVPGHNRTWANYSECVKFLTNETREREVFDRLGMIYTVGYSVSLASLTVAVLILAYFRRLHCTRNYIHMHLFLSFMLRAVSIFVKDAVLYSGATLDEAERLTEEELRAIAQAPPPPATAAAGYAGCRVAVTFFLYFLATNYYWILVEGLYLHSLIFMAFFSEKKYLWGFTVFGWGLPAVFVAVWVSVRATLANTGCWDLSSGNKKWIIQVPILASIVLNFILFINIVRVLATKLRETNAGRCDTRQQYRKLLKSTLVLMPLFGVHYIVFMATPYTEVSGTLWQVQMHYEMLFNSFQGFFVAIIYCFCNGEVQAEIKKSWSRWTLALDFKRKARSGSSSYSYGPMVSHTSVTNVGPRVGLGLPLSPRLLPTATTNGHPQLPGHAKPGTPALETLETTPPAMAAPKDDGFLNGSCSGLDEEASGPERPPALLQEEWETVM
Briefly: Agonist activity at human PTH1 receptor expressed in human GP2.3 cells assessed as induction of cAMP after 12 to 20 mins by luciferase reporter gene assay relative to PTH(1 to 34 residues)-NH2. The data set is classed as functional, cell-based. On the technique in general: A reporter such as luciferase makes a cellular process visible.

Data set [2] is described as follows: Stability in simulated gastric fluid assessed as pig pepsin-mediated proteolysis at 40 uM after 5 secs by RP-HPLC analysis. Type of data set: ADME, Sus scrofa. Conditions: isolated protein, 5 s. The method in brief:
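Proteolysis quenched by transfer into 10× PBS, pH 7.4, giving 40 μM peptide. Analysed by analytical C18 RP-HPLC, 10–60% acetonitrile/0.1% TFA over 50 min. Intact peptide quantified by integrating its peak. Duplicate reactions run concurrently, standard deviation.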

Data set [3] concerns the target T1, Parathyroid hormone/parathyroid hormone-related peptide receptor (Homo sapiens). Briefly: Agonist activity at human PTH1 receptor expressed in human GP2.3 cells assessed as induction of cAMP at 0.1 to 100 nM preincubated with SGF for 5 secs followed by compound transfer to GP2.3 cells by luciferase reporter gene assay. Type of data set: functional, cell-based. The method in brief: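 Quenched at set times with 10× PBS, diluted into CO2-independent medium, serially 1:10, then added to confluent GP2.3 cells (HEK293, hPTHR1 plus Glosensor cAMP reporter) preloaded 30 min with 0.5 mM D-luciferin. Final 100–0.1 nM. Luminescence read; two technical replicates; variable-slope sigmoidal fit.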

Data set [4] has the same target. In words: Agonist activity at human PTH1 receptor expressed in human GP2.3 cells assessed as induction of cAMP at 0.1 to 100 nM preincubated with protease activity quenched SGF up to 4 hrs followed by compound transfer to GP2.3 cells by luciferase reporter gene assay. The data set is classed as functional, cell-based. The gist of the method:
(§1)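 Control samples: simulated gastric fluid neutralized with 10× PBS, or intestinal fluid mixed with acetonitrile/TFA quench solution, before adding peptide. Gastric controls held up to 4 h. Then diluted and tested on luciferin-loaded GP2.3 cells at 100−0.1 nM final, alongside freshly prepared peptide.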

The target is the same in data set [5]. In words: Agonist activity at human PTH1 receptor expressed in human GP2.3 cells assessed as induction of cAMP at 0.1 to 100 nM preincubated with protease activity quenched SIF followed by compound transfer to GP2.3 cells by luciferase reporter gene assay. The data set is classed as functional, cell-based. The gist of the method:
as §1

Data set [6] shares this target. In words: Agonist activity at extracellular domain truncate human PTH1 receptor expressed in GD5 cells assessed as induction of cAMP after 12 to 20 mins by luciferase reporter gene assay. Type of data set: functional, cell-based. The gist of the method:
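HEK293-derived lines stably expressing Glosensor cAMP reporter plus full-length human PTHR1 (GP2.3) or ECD-truncated PTHR1 (GD5). Confluent monolayers preincubated at room temperature in CO2-independent medium with 0.5 mM D-luciferin until baseline stable (30 min), then varied agonist concentrations added. Maximal luminescence (12−20 min) used for sigmoidal variable-slope fits.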

A short description of data set [7]: Drug metabolism in Sprague-Dawley rat kidney homogenates assessed as protease mediated-drug degradation at 12 uM up to 5 mins by MALDI-TOF-MS analysis. The data set is classed as ADME, tissue-based. Conditions: tissue homogenate. The method in brief: (§2)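 Perfused female Sprague-Dawley kidney homogenate in 50 mM Tris-HCl pH 7.4, diluted to 2.5 mg protein/mL. Peptide spiked at 50 μg/mL (~12 μM) and incubated at 37 °C. Timed samples quenched with equal volume 1% TFA, centrifuged, dried, reconstituted in 0.1% formic acid, mixed with DHB matrix. Fragments identified by MALDI-TOF MS.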

The nature of data set [8]: Drug metabolism in Sprague-Dawley rat kidney homogenates assessed as protease mediated-drug degradation at 12 uM up to 15 mins by MALDI-TOF-MS analysis. Type of data set: ADME, tissue-based. Conditions: tissue homogenate. The method in brief: as §2
A short description of data set [9]: Drug metabolism in Sprague-Dawley rat kidney homogenates assessed as protease-mediated metabolite formation at 12 uM after 5 mins by MALDI-TOF-MS analysis. The data set is classed as ADME, tissue-based. Conditions: tissue homogenate. The method in brief: as §2
For data set [10], the target named is T1, Parathyroid hormone/parathyroid hormone-related peptide receptor (Homo sapiens). In words: Agonist activity at human PTH1 receptor expressed in human GP2.3 cells assessed as induction of cAMP at 0.1 to 100 nM preincubated with SIF for 10 mins followed by compound transfer to GP2.3 cells by luciferase reporter gene assay. Type of data set: functional, cell-based. The gist of the method: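 Simulated intestinal fluid containing pancreatin, pH 6.8, prepared fresh and kept at 37 °C. Peptide incubated in it as for gastric fluid. Quenched 1:1 with 50% acetonitrile/1% TFA. Quenched samples serially diluted in CO2-independent medium and applied to luciferin-preloaded GP2.3 cells at 100−0.1 nM final. Luminescence read. Two technical replicates.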

The test system of data set [11] is Mus musculus. Briefly: In vivo induction of excessive bloodstream calcium concentration in CD1 mouse at 20 nmol/kg, sc after 2 hrs by Ca2+/pH analyzer. Type of data set: organism-based. The gist of the method:
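Female CD1 mice (9−12 weeks), n = 5, given 20 nmol/kg subcutaneously in 10 mM citrate/150 mM NaCl/0.05% Tween-80, pH 5.0. Tail vein blood taken before and at times after dosing. Ca2+ measured by Ca2+/pH analyzer. One-way ANOVA with Dunnett's test vs vehicle. Mean ± SEM.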

Data set [12] addresses T1, Parathyroid hormone/parathyroid hormone-related peptide receptor (Homo sapiens). In words: Displacement of [125I]-PTH(1 to 34 residues) from R0 state of human PTHR1 expressed in African green monkey COS7 cell membranes incubated for >1 hr in presence of GTPgammaS by gamma radiation method. Background: Displacement assays read how much labelled ligand stays bound in the presence of the test substance.

The nature of data set [13]: Half life in Sprague-Dawley rat kidney homogenates at 12 uM by HPLC-MS analysis. Type of data set: ADME, tissue-based. The gist of the method: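 Kidney homogenate (2.5 mg protein/mL, pH 7.4 Tris) spiked with peptide at 50 μg/mL (~12 μM), 37 °C, sampled 0−120 min. […] C18 UHPLC–Orbitrap MS quantified via y32 ion area ratio against calibration standards. Exponential decay fit, mean ± SD of two replicates.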

As to `CC[C@H](C)[C@H](NC(=O)[C@H](CCC(=O)O)NC(=O)[C@H](CO)NC(=O)[C@@H](NC(=O)[C@@H](N)CO)C(C)C)C(=O)N[C@@H](CCC(N)=O)C(=O)N[C@@H](CC(C)C)C(=O)N[C@@H](CCSC)C(=O)N[C@@H](Cc1cnc[nH]1)C(=O)N[C@@H](CC(N)=O)C(=O)N[C@@H](CC(C)C)C(=O)NCC(=O)N[C@@H](CCCCN)C(=O)N[C@H](CC(=O)N[C@@H](CC(C)C)C(=O)N[C@@H](CC(N)=O)C(=O)N[C@@H](CO)C(=O)N[C@@H](CCSC)CC(=O)N[C@@H](CCC(=O)O)C(=O)N[C@@H](CCCNC(=N)N)C(=O)N[C@H](C(=O)N[C@@H](CCC(=O)O)CC(=O)N[C@@H](Cc1c[nH]c2ccccc12)C(=O)N[C@@H](CC(C)C)C(=O)N[C@@H](CCCNC(=N)N)C(=O)N[C@@H](CCCCN)CC(=O)N[C@@H](CCCCN)C(=O)N[C@@H](CC(C)C)C(=O)N[C@@H](CCC(N)=O)C(=O)N[C@@H](CC(=O)O)CC(=O)N[C@H](C(=O)N[C@@H](Cc1cnc[nH]1)C(=O)N[C@@H](CC(N)=O)C(=O)N[C@H](CC(N)=O)Cc1ccccc1)C(C)C)C(C)C)Cc1c[nH]c2ccccc12`, the fold change (FC) in [1] was 2.1. In data set [2], the Stability result was “Unstable”. Also, the outcome in data set [3] was inactive. Besides, the result in data set [4] and in data set [5] was Active.

Consider `CC[C@H](C)[C@H](NC(=O)[C@H](CCC(=O)O)NC(=O)[C@H](CO)NC(=O)[C@@H](NC(=O)[C@@H](N)CO)C(C)C)C(=O)N[C@@H](CCC(N)=O)C(=O)N[C@@H](CC(C)C)C(=O)N[C@@H](CCSC)C(=O)N[C@@H](Cc1cnc[nH]1)C(=O)N[C@@H](CC(N)=O)C(=O)N[C@@H](CC(C)C)C(=O)NCC(=O)N[C@@H](CCCCN)C(=O)N[C@@H](Cc1cnc[nH]1)C(=O)N[C@@H](CC(C)C)C(=O)N[C@@H](CC(N)=O)C(=O)N[C@@H](CO)C(=O)N[C@@H](CCSC)C(=O)N[C@@H](CCC(=O)O)C(=O)N[C@@H](CCCNC(=N)N)C(=O)N[C@H](C(=O)N[C@@H](CCC(=O)O)C(=O)N[C@@H](Cc1c[nH]c2ccccc12)C(=O)N[C@@H](CC(C)C)C(=O)N[C@@H](CCCNC(=N)N)C(=O)N[C@@H](CCCCN)C(=O)N[C@@H](CCCCN)C(=O)N[C@@H](CC(C)C)C(=O)N[C@@H](CCC(N)=O)C(=O)N[C@@H](CC(=O)O)C(=O)N[C@H](C(=O)N[C@@H](Cc1cnc[nH]1)C(=O)N[C@@H](CC(N)=O)C(=O)N[C@@H](Cc1ccccc1)C(N)=O)C(C)C)C(C)C`, for which the result in [6], in [4] and in [5] was Active. In addition, the Drug metabolism result in data set [7], in data set [8] and in data set [9] was “Metabolite_Detected” each time. Further, in data set [2], the Stability entry is recorded as “Unstable”. The outcome in data set [3] and in [10] was inactive. Moreover, the Activity entry in data set [11] is reported as “Non-Toxic”. The inhibition result in data set [12] was “Active”. In [13], the half-life at 12 µM stood at 1.9 min.
